SMILES strings stand for the structures. pIC50: −log10 of the molar value. Some results are limits rather than exact numbers.

These results are taken from ChEMBL document CHEMBL1134049, “Antimitotic and cell growth inhibitory properties of combretastatin A-4-like ethers” (Bioorg Med Chem Lett, 2001).

One assay relates to L1210. As to the kind of experiment: Concentration required for 50% inhibition of L1210 murine leukemia cell growth in MTT assay. The assay is classed as functional, cell-based. The note with it: Mus musculus. Background: Tetrazolium dyes change colour on reduction, which living cells bring about.
The test system of the next assay is P388. The experiment in a line: Concentration required for 50% inhibition of P388 murine leukemia cell growth in MTT assay. The class given is functional, cell-based. The note with it: Mus musculus.
The test system of assay [1] is K562. As to the kind of experiment: Concentration required for 50% inhibition of K562 human chronic myelogenous leukemia cell growth in MTT assay. The assay is classed as functional, cell-based. The essentials:
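K562 cells grown at 37 °C with compound for 5 days; growth read by MTT assay; IC50 taken as concentration giving 50% decrease in cell growth.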

Assay [2] has as its target T1, Tubulin (Sus scrofa, UniProt P02554+P02550). The experiment in a line: Effect on tubulin binding and the concentration required to cause 50% decrease in tubulin assembly at 350 nm. The class given is protein assay. The essentials:
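Tubulin assembly followed by increase in turbidity at 350 nm; IC50 is the concentration causing 50% decrease in assembly.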

The test system of assay [3] is K562. As to the kind of experiment: Effect upon G2 M phase of cell cycle relative to untreated control. The assay is classed as functional, Homo sapiens. Also on record: unit not given here.
Assay [4] has as its target T1, Tubulin. The experiment in a line: Concentration required to cause 50% decrease in the binding of [3H]colchicine from purified porcine tubulin. The class given is protein assay.
For assay [5], the system named is K562. The experiment in a line: Effect upon G0-G1 phase of cell cycle relative to untreated control. Also on record: unit not given here. The assay is classed as functional, Homo sapiens.
The subject of assay [6] is K562. The experiment in a line: Effect upon S phase of cell cycle relative to untreated control. The class given is functional, Homo sapiens. Also on record: unit not given here.

One may read the pIC50 as −log10 of the IC50, conventionally taken in molar units. The compound `COc1ccc(-c2cc(OC)c(OC)c(OC)c2)cc1O` showed a pIC50 in the assay with L1210 of less than 4.30.
Turning to `COc1ccc(CCc2cc(OC)c(OC)c(OC)c2)cc1O`, the negative logarithm of the IC50 (pIC50) in the assay on P388 was 6.96.
For the compound `COc1ccc(Nc2cc(OC)c(OC)c(OC)c2)cc1`, the pIC50 with K562 [1] is 5.52.
In the assay with P388, `COc1ccc(C(O)Cc2cc(OC)c(OC)c(OC)c2)cc1O` (centres undefined) showed a pIC50 of 4.48.
For the compound `COc1ccc(Oc2ccc(C)c(C)c2)cc1`, the pIC50 in the assay on K562 [1] was 4.62.
One may read the IC50 as the concentration needed to halve the response being measured. Consider `COc1ccc(OCc2cc(OC)c(OC)c(OC)c2)cc1O`, for which the IC50 on Tubulin [2] was found to be 22.5 µM; on Tubulin [4] it was 226 µM. Besides, the Activity in the assay with K562 [3] came out at 78.3; in the assay with K562 [5], 3.8; in the assay with K562 [6], 17.9. This compound also had a pIC50 with K562 [1] of 6.92.
As to `COc1ccc(Nc2cc(OC)c(OC)c(OC)c2)cc1O`, the IC50 was more than 100 µM on Tubulin [2] and 298 µM at Tubulin [4]. Also, the Activity was found to be 87.2 in the assay on K562 [3], 3.4 in the assay on K562 [5] and 9.4 in the assay on K562 [6]. Moreover, the pIC50 in the assay on K562 [1] is 5.59.
Turning to `COc1ccc(OCc2cc(OC)c(OC)c(OC)c2)cc1C=O`, the results for the IC50 on Tubulin [2] and at Tubulin [4] were 0.6 µM and 4 µM, respectively. Further, the figures for the Activity with K562 [3], in the assay on K562 [5] and in the assay on K562 [6] were 57.8, 9.1 and 33.1, respectively. Further, in the assay with K562 [1], the pIC50 was 6.77.
In the assay on K562 [1], `COc1ccc(COc2cc(OC)c(OC)c(OC)c2)cc1OCC=O` showed a pIC50 of 5.60.
Consider `COc1ccc(Oc2cc(OC)c(OC)c(OC)c2)cc1OCc1ccccc1`, for which the pIC50 in the assay with K562 [1] is 4.29.
`C=CCOc1cc(COc2cc(OC)c(OC)c(OC)c2)ccc1OC`: the pIC50 in the assay on K562 [1] is 4.52.
In turn, `COc1ccc(CC(O)c2cc(OC)c(OC)c(OC)c2)cc1O` (centres undefined) showed a pIC50 in the assay on P388 of 7.48.
In turn, `COc1ccc(OCc2cc(OC)c(OC)c(OC)c2)cc1CO` gave a pIC50 in the assay with K562 [1] of 4.22.
Consider `COc1ccc([C@@H](O)[C@H](O)c2cc(OC)c(OC)c(OC)c2)cc1O`, for which the pIC50 in the assay on P388 was 4.72.
As to `COc1ccc(COc2cc(OC)c(OC)c(OC)c2)cc1O`, the IC50 at Tubulin [2] was 6.6 µM; on Tubulin [4], 36 µM. Also, the figures for the Activity in the assay with K562 [3], in the assay with K562 [5] and with K562 [6] were 82.5, 3.5 and 14, respectively. In addition, the pIC50 in the assay on K562 [1] is 7.70.
Take `COc1ccc(Oc2cc(OC)c(OC)c(OC)c2)cc1O`: the IC50 was determined as 16.3 µM on Tubulin [2] and 36 µM at Tubulin [4]. Moreover, the Activity in the assay with K562 [3] was determined as 73.4; in the assay on K562 [5] it was 4.3; with K562 [6] it was 22.3. The compound further gave a pIC50 in the assay on K562 [1] of 7.30.
Take `COc1ccc(Oc2cc(OC)c(OC)c(OC)c2)cc1`: the pIC50 with K562 [1] is 6.42.
Same read-out and setting: the result for `COc1ccc(COc2cc(OC)c(OC)c(OC)c2)cc1OCC(O)CO` (centres undefined) reads 4.05; that for `COc1ccc(C#Cc2cc(OC)c(OC)c(OC)c2)cc1O`, 4.68.
In the assay on P388, `COc1ccc([C@H](O)[C@@H](O)c2cc(OC)c(OC)c(OC)c2)cc1O` had a pIC50 of 5.70.
With `COc1ccc(Nc2cc(OC)c(OC)c(OC)c2)cc1OCc1ccccc1`, the pIC50 in the assay with K562 [1] is 4.82.
`COc1ccc(/C=C\c2cc(OC)c(OC)c(OC)c2)cc1O` [COMBRETASTATIN A4] had a pIC50 in the assay with P388 of 6.80.
Turning to `COc1ccc(/C=C/c2cc(OC)c(OC)c(OC)c2)cc1O` [E-COMBRETASTATIN A-4], the pIC50 in the assay on P388 is 8.59.
Still for that read-out and setting: next, `COc1ccc(C(=O)c2cc(OC)c(OC)c(OC)c2)cc1O` [PHENSTATIN]: 8.00.
